Experimental findings from ChEMBL document CHEMBL1154352, “Toll-like receptor 7 selective synthetic oligoribonucleotide agonists: synthesis and structure-activity relationship studies” (J Med Chem, 2009) are described below.

Activity calls are given as the source filed them. No cut-off for these calls is given here.

Experiment [1] concerns the target T1, Toll-like receptor 8 (Homo sapiens) (UniProt Q9NR97).
T1 sequence (whole entry): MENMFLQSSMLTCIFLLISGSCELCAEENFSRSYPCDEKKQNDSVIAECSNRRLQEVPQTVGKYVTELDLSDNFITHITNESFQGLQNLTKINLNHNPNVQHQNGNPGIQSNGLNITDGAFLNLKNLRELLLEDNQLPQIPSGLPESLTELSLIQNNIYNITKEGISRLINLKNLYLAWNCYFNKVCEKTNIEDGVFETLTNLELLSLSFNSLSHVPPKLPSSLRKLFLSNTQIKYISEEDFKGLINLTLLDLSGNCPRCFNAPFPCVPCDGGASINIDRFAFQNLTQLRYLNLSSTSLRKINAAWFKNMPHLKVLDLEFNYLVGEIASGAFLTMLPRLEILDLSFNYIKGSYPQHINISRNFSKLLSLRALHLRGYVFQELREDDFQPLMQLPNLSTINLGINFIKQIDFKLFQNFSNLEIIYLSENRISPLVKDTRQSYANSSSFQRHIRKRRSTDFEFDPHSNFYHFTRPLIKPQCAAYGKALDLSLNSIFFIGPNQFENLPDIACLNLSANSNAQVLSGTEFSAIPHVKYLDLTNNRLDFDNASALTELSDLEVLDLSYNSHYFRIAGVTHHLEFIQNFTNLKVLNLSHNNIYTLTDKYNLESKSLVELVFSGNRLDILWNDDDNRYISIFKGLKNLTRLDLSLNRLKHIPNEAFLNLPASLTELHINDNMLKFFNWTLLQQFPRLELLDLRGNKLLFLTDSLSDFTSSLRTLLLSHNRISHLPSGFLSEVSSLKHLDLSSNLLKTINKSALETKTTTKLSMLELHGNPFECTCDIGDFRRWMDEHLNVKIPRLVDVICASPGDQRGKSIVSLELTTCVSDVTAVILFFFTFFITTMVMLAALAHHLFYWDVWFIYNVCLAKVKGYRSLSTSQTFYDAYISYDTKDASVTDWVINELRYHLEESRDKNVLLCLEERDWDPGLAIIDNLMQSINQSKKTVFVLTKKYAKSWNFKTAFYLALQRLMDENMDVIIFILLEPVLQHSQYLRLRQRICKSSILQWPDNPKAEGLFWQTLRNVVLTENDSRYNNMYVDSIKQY
The experiment can be described thus: Activation of human TLR8 expressed in HEK293XL assessed as fold induction of NF-kappaB activity at 50 ug/ml after 18 hrs by reporter gene assay relative to control. An outline of the steps: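 HEK293 cells stably expressing human TLR7 or TLR8, transiently transfected with SEAP reporter plasmid; medium replaced, SIMRA compounds added, 18 h incubation. Supernatant SEAP measured by QuantiBlue; expressed as fold increase in NF-κB activity over PBS control. Tabulated data at 50 μg/mL, representative of three independent experiments.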

The target in experiment [2] is T2, Toll-like receptor 9 (Mus musculus) (UniProt Q9EQU3).
T2 sequence (whole entry): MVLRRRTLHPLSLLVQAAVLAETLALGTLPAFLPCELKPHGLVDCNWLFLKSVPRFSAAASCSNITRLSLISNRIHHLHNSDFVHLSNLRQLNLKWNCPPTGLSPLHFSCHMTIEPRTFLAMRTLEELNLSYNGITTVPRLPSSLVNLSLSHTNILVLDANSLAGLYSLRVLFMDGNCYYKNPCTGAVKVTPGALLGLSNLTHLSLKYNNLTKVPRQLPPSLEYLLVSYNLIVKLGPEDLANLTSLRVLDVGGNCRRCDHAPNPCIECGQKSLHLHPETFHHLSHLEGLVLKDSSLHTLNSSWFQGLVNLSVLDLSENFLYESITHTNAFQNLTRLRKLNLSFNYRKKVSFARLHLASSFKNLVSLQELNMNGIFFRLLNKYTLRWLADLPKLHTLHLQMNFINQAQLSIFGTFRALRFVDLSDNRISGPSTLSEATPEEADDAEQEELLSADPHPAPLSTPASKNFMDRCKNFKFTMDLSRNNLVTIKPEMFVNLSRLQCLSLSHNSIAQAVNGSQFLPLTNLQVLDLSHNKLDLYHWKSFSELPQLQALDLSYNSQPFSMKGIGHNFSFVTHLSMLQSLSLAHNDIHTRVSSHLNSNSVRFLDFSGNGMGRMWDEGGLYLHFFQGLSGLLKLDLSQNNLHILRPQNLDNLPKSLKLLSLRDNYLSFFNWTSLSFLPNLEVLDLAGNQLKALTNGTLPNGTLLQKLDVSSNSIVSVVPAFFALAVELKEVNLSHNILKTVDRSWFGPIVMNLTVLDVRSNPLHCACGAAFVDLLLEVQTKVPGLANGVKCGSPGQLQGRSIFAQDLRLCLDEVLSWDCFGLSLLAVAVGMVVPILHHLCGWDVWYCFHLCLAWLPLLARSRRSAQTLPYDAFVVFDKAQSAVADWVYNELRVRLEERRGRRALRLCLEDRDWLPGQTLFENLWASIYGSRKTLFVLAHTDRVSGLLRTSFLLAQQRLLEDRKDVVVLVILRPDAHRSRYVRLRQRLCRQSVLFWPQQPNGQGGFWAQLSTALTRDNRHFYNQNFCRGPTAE
The experiment can be described thus: Activation of mouse TLR9 expressed in HEK293 assessed as induction of NF-kappaB activity reporter gene assay. The format is cell-based. A general note: Reporter assays use an easily measured gene product as a stand-in for the process of interest.

Experiment [3] relates to Splenocyte. The experiment can be described thus: Immunomodulatory activity in C57BL/6 mouse splenocytes bearing TLR7 receptor assessed as IL6 release at 100 ug/ml after 24 hrs by ELISA. The format is functional, cell-based. The essentials: (§1)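 C57BL/6 splenocytes in RPMI 1640 with 10% FBS, penicillin/streptomycin, 2 mM L-glutamine, plated at 5 × 10^6 cells/mL; compounds in PBS added, 37 °C for 24 h. Supernatant IL-12 and IL-6 by ELISA; representative of three independent experiments.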
Background: ELISA stands for enzyme-linked immunosorbent assay.

In experiment [4] the test system is Splenocyte. The experiment can be described thus: Immunomodulatory activity in C57BL/6 mouse splenocytes bearing TLR7 receptor assessed as IL12 release at 100 ug/ml after 24 hrs by ELISA. The format is functional, cell-based. An outline of the steps: as §1
The subject of experiment [5] is PBMC. The experiment can be described thus: Immunomodulatory activity in human PBMC assessed as induction of IL12 at 100 ug/ml after 24 hrs. The class given is functional, cell-based. The essentials:
(§2)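 Human PBMCs plated at 5 × 10^6 cells/mL; compounds dissolved in PBS added at various concentrations, 37 °C for 24 h. Supernatant cytokines/chemokines quantified with human Luminex multiplex kit.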

For experiment [6], the system named is PBMC. The experiment can be described thus: Immunomodulatory activity in human PBMC assessed as induction of TNFalpha at 100 ug/ml after 24 hrs. The format is functional, cell-based. The essentials: as §2
Experiment [7] has as its system PBMC. The experiment can be described thus: Immunomodulatory activity in human PBMC assessed as induction of IFN-alpha at 100 ug/ml after 24 hrs.

Take `Nc1ccn([C@@H]2O[C@H](COP(=O)(S)O[C@H]3[C@@H](O)[C@H](n4cnc5c(N)ncnc54)O[C@@H]3COP(=O)(S)O[C@H]3[C@@H](O)[C@H](n4ccc5c(=O)[nH]c(N)nc54)O[C@@H]3COP(=O)(S)O[C@H]3[C@@H](O)[C@H](n4ccc(=O)[nH]c4=O)O[C@@H]3COP(=O)(S)O[C@H]3[C@@H](O)[C@H](n4ccc(=O)[nH]c4=O)O[C@@H]3COP(=O)(S)O[C@H]3[C@@H](O)[C@H](n4cnc5c(N)ncnc54)O[C@@H]3COP(=O)(S)O[C@H]3[C@@H](O)[C@H](n4cnc5c(N)ncnc54)O[C@@H]3CO)[C@@H](OP(=O)(S)OC[C@H]3O[C@@H](n4ccc5c(=O)[nH]c(N)nc54)[C@H](O)[C@@H]3OP(=O)(S)OC[C@H]3O[C@@H](n4ccc(N)nc4=O)[C@H](O)[C@@H]3OP(=O)(S)OC[C@H]3O[C@@H](n4ccc(=O)[nH]c4=O)[C@H](O)[C@@H]3OP(=O)(S)OC[C@H]3O[C@@H](n4ccc(=O)[nH]c4=O)[C@H](O)[C@@H]3OP(=O)(S)OCC(O)COP(=O)(S)O[C@H]3[C@@H](O)[C@H](n4ccc(=O)[nH]c4=O)O[C@@H]3COP(=O)(S)O[C@H]3[C@@H](O)[C@H](n4ccc(=O)[nH]c4=O)O[C@@H]3COP(=O)(S)O[C@H]3[C@@H](O)[C@H](n4ccc(N)nc4=O)O[C@@H]3COP(=O)(S)O[C@H]3[C@@H](O)[C@H](n4ccc5c(=O)[nH]c(N)nc54)O[C@@H]3COP(=O)(S)O[C@H]3[C@@H](O)[C@H](n4ccc(N)nc4=O)O[C@@H]3COP(=O)(S)O[C@H]3[C@@H](O)[C@H](n4cnc5c(N)ncnc54)O[C@@H]3COP(=O)(S)O[C@H]3[C@@H](O)[C@H](n4ccc5c(=O)[nH]c(N)nc54)O[C@@H]3COP(=O)(S)O[C@H]3[C@@H](O)[C@H](n4ccc(=O)[nH]c4=O)O[C@@H]3COP(=O)(S)O[C@H]3[C@@H](O)[C@H](n4ccc(=O)[nH]c4=O)O[C@@H]3COP(=O)(S)O[C@H]3[C@@H](O)[C@H](n4cnc5c(N)ncnc54)O[C@@H]3COP(=O)(S)O[C@H]3[C@@H](O)[C@H](n4cnc5c(N)ncnc54)O[C@@H]3CO)[C@H]2O)c(=O)n1` (some centres not stated): the fold change (FC) in experiment [1] came out at 0.3. In addition, the result in experiment [2] was inactive. For the same compound, the result with Splenocyte [3] and in the experiment on Splenocyte [4] was Active. For the same compound, the results for the Activity in the experiment with PBMC [5] and in the experiment on PBMC [6] were 340 pg/mL and 8.8 pg/mL, respectively. In addition, the IFN-alpha with PBMC [7] worked out at 193 pg/mL.
